Measured values published in ChEMBL document CHEMBL1124639, “Synthesis and in vitro pharmacology of arpromidine and related phenyl(pyridylalkyl)guanidines, a potential new class of positive inotropic drugs” (J Med Chem, 1989).
The source made the active and inactive calls. The calls are words filed in the database; no cut-off is given here.

Tests used:
Cavia porcellus [1] = organism: Cavia porcellus; experiment: Increase in heart rate with maximal inotropic response in isolated perfused guinea pig heart; assay type: functional; design: unit not given beside the values
Procedure, shortened: (§1)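 Langendorff-perfused isolated guinea pig heart. Compounds were given as a bolus injected into the perfusion stream, with impromidine as reference. Net increases in LV dp/dtmax, heart rate and coronary flow were expressed against impromidine = 100% in a control group (n = 6 each). Relative potency was taken from molar ED50 ratios versus impromidine = 100%.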

Cavia porcellus [2] = organism: Cavia porcellus; experiment: Chronotropic effect assessed from maximal increase in delta LV (dp/dtmax) in isolated perfused guinea pig heart; assay type: functional; conditions: in the assay text read “Inotropic effect” for “Chronotropic effect”; procedure, shortened: as §1
Cavia porcellus [3] = organism: Cavia porcellus; experiment: Increase in coronary flow with maximal inotropic response in isolated perfused guinea pig heart; assay type: functional; design: unit not given beside the values; procedure, shortened: as §1
Cavia porcellus [4] = organism: Cavia porcellus; experiment: Relative potency with impromidine (100%) in isolated perfused guinea pig heart; assay type: functional; procedure, shortened: as §1
[5] = molecular target: Histamine H2 receptor (Cavia porcellus) (UniProt P47747); experiment: Histamine H2 receptor agonistic activity (as a measure of agonism) at the isolated right atrium of guinea pig, activity relative to histamine.; assay type: functional, tissue-based; conditions: Cardiac atrium
Procedure, shortened: (§2)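 Spontaneously beating isolated guinea pig right atrium with a positive chronotropic read-out. Cumulative concentration-response curves were run against histamine dihydrochloride as the standard. Incubation after each concentration was usually 25 min, adjusted until equilibrium. H2 selectivity was checked with cimetidine (10 µM and 1 µM) and metoprolol (1 µM). Potency relative to histamine = 1 was calculated from mean pD2 values.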

[6] = molecular target: Histamine H2 receptor (Cavia porcellus) (UniProt P47747); experiment: Intrinsic activity (as a measure of agonism) on electrically stimulated papillary muscle of guinea pig; assay type: functional, tissue-based; conditions: Muscle tissue
Procedure, shortened: (§3)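 Isolated right-ventricular papillary muscle from guinea pig, electrically paced at 1 Hz with 1 ms pulses, in Krebs-Henseleit solution gassed with O2/CO2 95:5 at 32.5 °C. Compounds were tested as hydrohalide salts. Cumulative concentration-response curves of contractile force were run against histamine as the standard agonist. […] relative potency were taken from pD2, with histamine maximum = 1.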

[7] = molecular target: Histamine H2 receptor (Cavia porcellus) (UniProt P47747); experiment: Potency relative to histamine calculated from mean pD2 value in guinea pig right atrium.; assay type: functional, tissue-based; conditions: Cardiac atrium; procedure, shortened: as §2
[8] = molecular target: Histamine H2 receptor (Cavia porcellus) (UniProt P47747); experiment: Histamine H2 receptor agonism relative to histamine on isolated guinea pig right atrium; assay type: functional, tissue-based; conditions: Cardiac atrium; procedure, shortened: as §2
[9] = molecular target: Histamine H2 receptor (Cavia porcellus) (UniProt P47747); experiment: Agonistic activity relative to histamine on electrically stimulated papillary muscle of guinea pig; assay type: functional, tissue-based; conditions: Muscle tissue; procedure, shortened: as §3
Histamine H1 receptor [10] = molecular target: T1, Histamine H1 receptor (Cavia porcellus, UniProt P31389); experiment: Antagonist activity at histamine H1 receptor against histamine in isolated ileum of guinea pig.; assay type: functional, tissue-based; conditions: read-out: pA2 (converted)
Procedure, shortened: (§4)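 Isolated guinea pig ileum contracted by histamine, with histamine dihydrochloride as the standard agonist in cumulative dose-response curves. pA2 was derived. For compounds that depressed the histamine maximum at 10 µM, -log KB was taken at 3 µM antagonist from log(DR-1) = log[ant.] - log KB.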

[11] = molecular target: Histamine H2 receptor (Cavia porcellus) (UniProt P47747); experiment: Compound was tested for histamine H2 receptor agonistic activity of compound relative to histamine on isolated right atrium of guinea pig;NA means inactive as agonist at </=10 uM.; assay type: functional, tissue-based; conditions: Cardiac atrium; procedure, shortened: as §2
[12] = molecular target: Histamine H2 receptor (Cavia porcellus) (UniProt P47747); experiment: H2 receptor agonistic activity in isolated right atrium of guinea pig compared to histamine; assay type: functional, tissue-based; conditions: Cardiac atrium; procedure, shortened: as §2
[13] = molecular target: Histamine H2 receptor (Cavia porcellus) (UniProt P47747); experiment: Intrinsic activity at H2 receptor in electrically stimulated guinea pig papillary muscle; assay type: functional, tissue-based; procedure, shortened: as §3
[14] = molecular target: Histamine H2 receptor (Cavia porcellus) (UniProt P47747); experiment: Potency at H2 receptor compared to histamine from mean pD2 value in right atrium of guinea pig; assay type: functional, tissue-based; conditions: Cardiac atrium; procedure, shortened: as §2
[15] = molecular target: Histamine H2 receptor (Cavia porcellus) (UniProt P47747); experiment: Agonist activity at H2 receptor relative to histamine on electrically stimulated papillary muscle of guinea pig; assay type: functional, tissue-based; procedure, shortened: as §3
[16] = molecular target: Histamine H2 receptor (Cavia porcellus) (UniProt P47747); experiment: H2 receptor agonist activity relative to histamine on isolated right atrium of guinea pig; assay type: functional, tissue-based; conditions: Cardiac atrium; procedure, shortened: as §2
Histamine H1 receptor [17] = molecular target: T1, Histamine H1 receptor; experiment: Antagonist activity at histamine H1 receptor against histamine in isolated ileum of guinea pig; assay type: functional, tissue-based; conditions: read-out: pA2 (converted); procedure, shortened: as §4

Chain of Histamine H2 receptor (Cavia porcellus) (P47747 whole entry): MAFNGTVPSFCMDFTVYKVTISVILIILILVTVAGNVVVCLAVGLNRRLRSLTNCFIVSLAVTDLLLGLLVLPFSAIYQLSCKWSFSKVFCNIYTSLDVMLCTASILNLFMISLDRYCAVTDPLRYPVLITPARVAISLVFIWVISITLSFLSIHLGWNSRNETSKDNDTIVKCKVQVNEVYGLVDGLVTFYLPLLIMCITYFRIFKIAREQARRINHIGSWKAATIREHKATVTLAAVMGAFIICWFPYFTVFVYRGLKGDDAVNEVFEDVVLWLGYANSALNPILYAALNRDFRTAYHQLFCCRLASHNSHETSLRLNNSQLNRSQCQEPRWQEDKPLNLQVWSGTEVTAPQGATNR
T1 sequence (P31389 whole entry): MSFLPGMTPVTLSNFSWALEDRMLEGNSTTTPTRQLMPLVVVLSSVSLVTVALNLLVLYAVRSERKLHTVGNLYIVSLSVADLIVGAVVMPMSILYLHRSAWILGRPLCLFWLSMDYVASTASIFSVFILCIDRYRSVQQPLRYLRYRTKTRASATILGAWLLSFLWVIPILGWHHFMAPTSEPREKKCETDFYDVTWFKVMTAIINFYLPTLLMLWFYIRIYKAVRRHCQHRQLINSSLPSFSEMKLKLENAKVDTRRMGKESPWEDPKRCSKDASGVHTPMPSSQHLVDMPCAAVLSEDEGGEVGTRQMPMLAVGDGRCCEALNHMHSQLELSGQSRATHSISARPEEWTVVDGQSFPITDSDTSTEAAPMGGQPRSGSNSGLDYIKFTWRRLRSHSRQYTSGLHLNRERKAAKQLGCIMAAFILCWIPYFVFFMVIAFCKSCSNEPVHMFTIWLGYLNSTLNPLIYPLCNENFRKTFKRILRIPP

| SMILES | Intrinsic activity [5] | Intrinsic activity [6] | Relative potency [7] | pD2 [8] | pD2 [9] | Kb (Histamine H1 receptor [10]) [nM] | also measured |
| --- | --- | --- | --- | --- | --- | --- | --- |
| N=C(NCCCc1c[nH]cn1)NCCC(c1cccc(Cl)c1)c1ccccn1 (stereo not drawn) | 1 | 0.6 | 87.1 | 7.94 | 7.71 |  | Delta heart rate (Cavia porcellus [1]): 96; Delta LV (Cavia porcellus [2]): 103; Delta coronary flow (Cavia porcellus [3]): 79; Relative potency (Cavia porcellus [4]): 199 |
| N=C(NCCCc1c[nH]cn1)NCCC(Cc1ccccc1)c1ccc(F)cc1 (stereo not drawn) | 0.8 |  | 1.5 | 6.17 |  | 141 |  |
| N=C(NCCCc1c[nH]cn1)NCCC(c1ccccn1)c1ccc(Cl)cc1Cl (stereo not drawn) | 0.9 |  | 52.5 | 7.72 |  | 288 |  |
| N/C(=N\CCC(c1cccc(N)c1)c1ccccn1)NCCCc1c[nH]cn1 (stereo not drawn) | 0.9 |  | 24 | 7.38 |  | 851 |  |
| NC(=NCCC(c1ccc(F)cc1)c1ccccn1)NCCCc1cnc[nH]1 (stereo not drawn) [ARPROMIDINE] |  |  |  |  |  | 22.4 |  |
| N=C(NCCCc1c[nH]cn1)NCCC(c1cc(F)cc(F)c1)c1ccccn1 (stereo not drawn) | 1 | 0.8 | 112 | 8.05 | 7.91 | 275 | Delta heart rate (Cavia porcellus [1]): 79; Delta LV (Cavia porcellus [2]): 129; Delta coronary flow (Cavia porcellus [3]): 182; Relative potency (Cavia porcellus [4]): 244 |
| N=C(NCCCc1c[nH]cn1)NCCC(c1ccccc1)c1ccc(Cl)c(Cl)c1 (stereo not drawn) | 1 | 0.6 | 28.8 | 7.46 | 6.03 | 195 |  |
| N=C(NCCCc1c[nH]cn1)NCCCC(c1ccccc1)c1ccccn1 (stereo not drawn) | 1 |  | 4.1 | 6.61 |  |  |  |
| N=C(NCCCc1c[nH]cn1)NCCC(c1ccc(F)cc1)c1cccnc1 (stereo not drawn) | 1 | 0.8 | 123 | 8.09 | 7.91 |  |  |
| N=C(NCCCc1c[nH]cn1)NCCC(c1ccccn1)c1ccccn1 | 1 |  | 7.9 | 6.9 |  | 389 |  |
| COc1ccc(C(CC/N=C(\N)NCCCc2c[nH]cn2)c2ccccn2)cc1 (stereo not drawn) | 1 | 0.5 | 27.5 | 7.44 | 7 | 269 |  |
| N=C(NCCCc1c[nH]cn1)NCCC(c1ccc(F)cc1)c1ccccn1 (stereo not drawn) [ARPROMIDINE] | 1 | 0.8 | 102 | 8.01 | 7.94 |  | Delta heart rate (Cavia porcellus [1]): 57; Delta LV (Cavia porcellus [2]): 97; Delta coronary flow (Cavia porcellus [3]): 143; Relative potency (Cavia porcellus [4]): 146 |
| CN(CCC(c1ccc(F)cc1)c1ccccn1)C(=N)NCCCc1c[nH]cn1 (stereo not drawn) | 0.8 |  | 0.25 | 5.4 |  | 1100 |  |
| N/C(=N\CCC(O)(c1ccc(F)cc1)c1ccccn1)NCCCc1c[nH]cn1 (stereo not drawn) | 0.9 |  | 26.3 | 7.42 |  | 115 |  |
| N=C(NCCCc1c[nH]cn1)NCCC(c1cccc(C(F)(F)F)c1)c1ccccn1 (stereo not drawn) | 1 | 0.7 | 26.9 | 7.43 | 7.44 | 525 |  |
| Cc1[nH]cnc1CSCCNC(=N)NCCCc1c[nH]cn1 [IMPROMIDINE] |  |  |  |  |  |  | Delta heart rate (Cavia porcellus [1]): 100; Delta LV (Cavia porcellus [2]): 100; Delta coronary flow (Cavia porcellus [3]): 100; Relative potency (Cavia porcellus [4]): 100 |
| N/C(=N\CCC(c1cccc([N+](=O)[O-])c1)c1ccccn1)NCCCc1c[nH]cn1 (stereo not drawn) | 0.9 |  | 8.1 | 6.91 |  | 1700 |  |
| N=C(N)NCCC(c1ccc(F)cc1)c1ccccn1 (stereo not drawn) |  |  |  |  |  | 229 | Intrinsic activity [11]: inactive |
| N=C(NCCCc1c[nH]cn1)NCCC(c1ccc(F)c(F)c1)c1ccccn1 (stereo not drawn) |  |  |  |  |  |  | Delta heart rate (Cavia porcellus [1]): 85; Delta LV (Cavia porcellus [2]): 123; Delta coronary flow (Cavia porcellus [3]): 108; Relative potency (Cavia porcellus [4]): 240; Intrinsic activity [12]: 1; Intrinsic activity [13]: 0.8; Relative potency [14]: 132; pD2 [15]: 7.9; pD2 [16]: 8.12 |

| SMILES | Intrinsic activity [5] | Intrinsic activity [6] | Relative potency [7] | pD2 [8] | pD2 [9] | Kb (Histamine H1 receptor [10]) [nM] | also measured |
| --- | --- | --- | --- | --- | --- | --- | --- |
| N=C(NCCCc1c[nH]cn1)NCCC(c1cc(Cl)cc(Cl)c1)c1ccccn1 (stereo not drawn) | 1 |  | 23.4 | 7.37 |  | 43.7 |  |
| N=C(NCCCc1c[nH]cn1)NCCC(c1ccc(Cl)c(Cl)c1)c1ccccn1 (stereo not drawn) | 1 | 0.8 | 155 | 8.19 | 7.54 | 79.4 | Delta heart rate (Cavia porcellus [1]): 62; Delta LV (Cavia porcellus [2]): 121; Delta coronary flow (Cavia porcellus [3]): 128; Relative potency (Cavia porcellus [4]): 221 |
| N=C(NCCCc1c[nH]cn1)NCCC(c1ccc(C(F)(F)F)cc1)c1ccccn1 (stereo not drawn) | 0.9 | 0.9 | 57.5 | 7.76 | 7.23 | 282 |  |
| N=C(NCCCc1c[nH]cn1)NCCC(c1ccccn1)c1ccccc1Cl (stereo not drawn) |  |  |  |  |  | 513 | Intrinsic activity [12]: 0.9; Relative potency [14]: 22.4; pD2 [16]: 7.35 |
| N=C(NCCCc1c[nH]cn1)NCCC(c1ccccc1)c1ccc(Cl)cc1 (stereo not drawn) |  |  |  |  |  | 97.7 | Intrinsic activity [12]: 1; Intrinsic activity [13]: 0.8; Relative potency [14]: 13.2; pD2 [15]: 5.83; pD2 [16]: 7.12 |
| N=C(NCCCc1c[nH]cn1)NCC(c1ccccc1)c1ccccn1 (stereo not drawn) | 1 |  | 2.2 | 6.35 |  | 3310 |  |
| N=C(NCCCc1c[nH]cn1)NCCCC(c1ccc(F)cc1)c1ccccn1 (stereo not drawn) | 0.9 |  | 7.4 | 6.87 |  | 46.8 |  |
| N=C(NCCCc1c[nH]cn1)NCCC(c1cccc(F)c1)c1ccccn1 (stereo not drawn) | 1 | 0.5 | 75.9 | 7.88 | 7.79 | 158 |  |
| N=C(NCCCc1c[nH]cn1)NCCC(c1ccncc1)c1ccc(F)cc1 (stereo not drawn) |  |  |  |  |  | 37.2 | Intrinsic activity [12]: 1; Intrinsic activity [13]: 0.9; Relative potency [14]: 42.7; pD2 [15]: 7.28; pD2 [16]: 7.63 |
| N=C(NC/C=C(\c1ccc(F)cc1)c1ccccn1)NCCCc1c[nH]cn1 | 1 |  | 29.5 | 7.47 |  | 347 |  |
| N=C(NCCCc1c[nH]cn1)NCCC(c1ccccc1)c1ccc(F)cc1 (stereo not drawn) | 1 | 0.7 | 53.7 | 7.73 | 7.45 | 34.7 |  |
| N=C(NCCCc1c[nH]cn1)NCCC(c1ccccn1)c1ccccc1F (stereo not drawn) | 1 |  | 28.8 | 7.46 |  | 437 |  |
| N=C(NCCCc1c[nH]cn1)NCCSC(c1ccccc1)c1ccccn1 (stereo not drawn) | 1 |  | 4 | 6.6 |  |  |  |
| N=C(NCCCc1c[nH]cn1)NCCC(c1ccc(Br)cc1)c1ccccn1 (stereo not drawn) | 1 | 0.4 | 30.2 | 7.48 | 6.97 | 120 | Delta heart rate (Cavia porcellus [1]): 101; Delta LV (Cavia porcellus [2]): 93; Delta coronary flow (Cavia porcellus [3]): 155; Relative potency (Cavia porcellus [4]): 61 |
| N/C(=N\CCC(c1ccc(O)cc1)c1ccccn1)NCCCc1c[nH]cn1 (stereo not drawn) | 1 |  | 4.3 | 6.63 |  |  | Kb (Histamine H1 receptor [17]): 661 nM |
| Cc1ccc(C(CC/N=C(\N)NCCCc2c[nH]cn2)c2ccccn2)cc1 (stereo not drawn) | 1 | 1 | 51.3 | 7.71 | 7.15 | 148 | Delta heart rate (Cavia porcellus [1]): 77; Delta LV (Cavia porcellus [2]): 96; Delta coronary flow (Cavia porcellus [3]): 59; Relative potency (Cavia porcellus [4]): 138 |
| N=C(NCCCc1c[nH]cn1)NCCC(c1ccccn1)c1cccs1 (stereo not drawn) | 1 |  | 14.5 | 7.16 |  | 45.7 |  |
| N=C(NCCCc1c[nH]cn1)NCCC(c1ccc(Cl)cc1)c1ccccn1 (stereo not drawn) | 1 | 0.8 | 69.2 | 7.84 | 7.39 | 77.6 | Delta heart rate (Cavia porcellus [1]): 62; Delta LV (Cavia porcellus [2]): 91; Delta coronary flow (Cavia porcellus [3]): 103; Relative potency (Cavia porcellus [4]): 90 |
